Assay results published in ChEMBL document CHEMBL5724801, “EUbOPEN Chemogenomics Library - Multiplex” (2024).
“And” between values parts separate entries of the source, which are not always exact repeats. Identical values can stand only once.

Legend:
Fibroblast = assay: Multiplex assay against human fibroblast; assay type: toxicity, cell-based
Outline: (§1)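 Cells stained live at seeding with Hoechst33342, BioTracker Green Microtubule Cytoskeleton Dye, MitoTracker Red and Annexin V Alexa Fluor 680 were imaged on a CQ1 microscope at 37°C and 5% CO2 after compound addition. Their classification by CellPathfinder machine-learning gating ran from Hoechst high-intensity objects versus normal cells, to healthy, pyknosed or fragmented nuclei among normal cells, to mitotic or apoptotic among pyknosed cells. Tubulin, mitochondrial-mass and membrane-permeability phenotypes are per cents of healthy-nucleus cells.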

HEK-293T = assay: Multiplex assay against HEK293T; assay type: toxicity, cell-based; settings: human; outline: as §1
[1] = 12 h, 1 µM, compound concentration 1 uM
[2] = 12 h, 10 µM, compound concentration 10 uM
[3] = 24 h, 1 µM, compound concentration 1 uM
[4] = 24 h, 10 µM, compound concentration 10 uM
[5] = 48 h, 1 µM, compound concentration 1 uM
[6] = 48 h, 10 µM, compound concentration 10 uM

Clc1ccccc1C(c1ccccc1)(c1ccccc1)n1cccn1
Population Apoptotic (%) (Fibroblast; [1]): 14.29% and 24% | Population Healthy Nuclei (%) (Fibroblast; [1]): 59.04% and 80.46% | Population Hoechst High Intensity Objects (%) (Fibroblast; [1]): 0% | Population Membrane Permeable-Phenotype (%) (Fibroblast; [1]): 4.08% and 0.71% | Population Mitochondria Different-Phenotype (%) (Fibroblast; [1]): 5.1% and 12.14% | Population Mitotic Cells (%) (Fibroblast; [1]): 85.71% and 76% | Population Normal (%) (Fibroblast; [1]): 100% | Population Pyknosed Nuclei (%) (Fibroblast; [1]): 25.3% and 14.37% | Total Cell Count (Fibroblast; [1]): 166 and 174 | Population Apoptotic (%) (Fibroblast; [2]): 9.84% and 23.44% | Population Fragmented Nuclei (%) (Fibroblast; [2]): 9.09% and 6.46% | Population Healthy Nuclei (%) (Fibroblast; [2]): 63.18% and 69.2% | Population Hoechst High Intensity Objects (%) (Fibroblast; [2]): 0% | Population Membrane Permeable-Phenotype (%) (Fibroblast; [2]): 9.35% and 3.85% | Population Mitochondria Different-Phenotype (%) (Fibroblast; [2]): 14.39% and 16.48% | Population Mitotic Cells (%) (Fibroblast; [2]): 90.16% and 76.56% | Population Normal (%) (Fibroblast; [2]): 100% | Population Pyknosed Nuclei (%) (Fibroblast; [2]): 27.73% and 24.33% | Population Tubulin-Different-Phenotype (%) (Fibroblast; [2]): 30.22% and 45.6% | Total Cell Count (Fibroblast; [2]): 220 and 263 | Population Fragmented Nuclei (%) (Fibroblast; [3]): 12.05% and 9.29% | Population Healthy Nuclei (%) (Fibroblast; [3]): 71.08% and 85.25% | Population Hoechst High Intensity Objects (%) (Fibroblast; [3]): 0% | Population Membrane Permeable-Phenotype (%) (Fibroblast; [3]): 4.24% and 2.56% | Population Mitochondria Different-Phenotype (%) (Fibroblast; [3]): 3.39% and 8.97% | Population Mitotic Cells (%) (Fibroblast; [3]): 96.43% and 60% | Population Normal (%) (Fibroblast; [3]): 100% | Population Tubulin-Different-Phenotype (%) (Fibroblast; [3]): 10.17% and 21.15% | Total Cell Count (Fibroblast; [3]): 166 and 183 | Population Apoptotic (%) (Fibroblast; [4]): 13.04% and 31.25% | Population Healthy Nuclei (%) (Fibroblast; [4]): 67.26% and 79.55% | Population Hoechst High Intensity Objects (%) (Fibroblast; [4]): 0% | Population Membrane Permeable-Phenotype (%) (Fibroblast; [4]): 9.87% and 0.95% | Population Mitochondria Different-Phenotype (%) (Fibroblast; [4]): 7.24% and 10.95% | Population Mitotic Cells (%) (Fibroblast; [4]): 86.96% and 68.75% | Population Normal (%) (Fibroblast; [4]): 100% | Population Pyknosed Nuclei (%) (Fibroblast; [4]): 20.35% and 18.18% | Population Tubulin-Different-Phenotype (%) (Fibroblast; [4]): 45.39% and 44.29% | Total Cell Count (Fibroblast; [4]): 226 and 264 | Population Apoptotic (%) (Fibroblast; [5]): 40% and 22.22% | Population Fragmented Nuclei (%) (Fibroblast; [5]): 11.92% and 7.69% | Population Healthy Nuclei (%) (Fibroblast; [5]): 82.9% and 87.69% | Population Hoechst High Intensity Objects (%) (Fibroblast; [5]): 0% | Population Membrane Permeable-Phenotype (%) (Fibroblast; [5]): 0.62% and 0.58% | Population Mitochondria Different-Phenotype (%) (Fibroblast; [5]): 11.25% and 3.51% | Population Mitotic Cells (%) (Fibroblast; [5]): 60% and 77.78% | Population Normal (%) (Fibroblast; [5]): 100% | Population Pyknosed Nuclei (%) (Fibroblast; [5]): 5.18% and 4.62% | Total Cell Count (Fibroblast; [5]): 193 and 195 | Population Apoptotic (%) (Fibroblast; [6]): 30.77% and 42.86% | Population Fragmented Nuclei (%) (Fibroblast; [6]): 9.35% and 4.71% | Population Healthy Nuclei (%) (Fibroblast; [6]): 85.37% and 89.8% | Population Hoechst High Intensity Objects (%) (Fibroblast; [6]): 0% | Population Membrane Permeable-Phenotype (%) (Fibroblast; [6]): 1.9% and 3.49% | Population Mitochondria Different-Phenotype (%) (Fibroblast; [6]): 13.33% and 6.11% | Population Mitotic Cells (%) (Fibroblast; [6]): 69.23% and 57.14% | Population Normal (%) (Fibroblast; [6]): 100% | Population Pyknosed Nuclei (%) (Fibroblast; [6]): 5.28% and 5.49% | Population Tubulin-Different-Phenotype (%) (Fibroblast; [6]): 14.76% and 36.24% | Total Cell Count (Fibroblast; [6]): 246 and 255 | Population Apoptotic (%) (HEK-293T; [1]): 7.87% and 11.11% | Population Fragmented Nuclei (%) (HEK-293T; [1]): 1.79% and 6.3% | Population Hoechst High Intensity Objects (%) (HEK-293T; [1]): 0% | Population Membrane Permeable-Phenotype (%) (HEK-293T; [1]): 0% and 5% | Population Mitochondria Different-Phenotype (%) (HEK-293T; [1]): 33.99% and 35% | Population Mitotic Cells (%) (HEK-293T; [1]): 92.13% and 88.89% | Population Normal (%) (HEK-293T; [1]): 100% | Population Pyknosed Nuclei (%) (HEK-293T; [1]): 37.8% and 77.95% | Total Cell Count (HEK-293T; [1]): 336 and 127 | Population Apoptotic (%) (HEK-293T; [2]): 10.45% and 10.49% | Population Fragmented Nuclei (%) (HEK-293T; [2]): 2.33% and 0.57% | Population Hoechst High Intensity Objects (%) (HEK-293T; [2]): 0.33% and 0% | Population Membrane Permeable-Phenotype (%) (HEK-293T; [2]): 0% | Population Mitochondria Different-Phenotype (%) (HEK-293T; [2]): 33.96% and 33.33% | Population Mitotic Cells (%) (HEK-293T; [2]): 89.55% and 89.51% | Population Normal (%) (HEK-293T; [2]): 99.67% and 100% | Population Pyknosed Nuclei (%) (HEK-293T; [2]): 44.67% and 82.18% | Total Cell Count (HEK-293T; [2]): 301 and 174 | Population Apoptotic (%) (HEK-293T; [3]): 11.32% and 14.85% | Population Fragmented Nuclei (%) (HEK-293T; [3]): 0.96% and 6.08% | Population Hoechst High Intensity Objects (%) (HEK-293T; [3]): 0.19% and 0% | Population Membrane Permeable-Phenotype (%) (HEK-293T; [3]): 0.49% and 2.63% | Population Mitochondria Different-Phenotype (%) (HEK-293T; [3]): 14.43% and 13.16% | Population Mitotic Cells (%) (HEK-293T; [3]): 88.68% and 85.15% | Population Normal (%) (HEK-293T; [3]): 99.81% and 100%
